# This is one part of a sample in which hits are shown more often than they occur.
# S1P3 antagonist: antagonists of human S1P3 receptor; CHO S1P3 NFAT-BLA reporter, FRET fluorescence, antagonist mode; inhibition, % at 4.98 µM; 170,000 compounds, 0.27% hits; AID 485;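 active means inhibition above the plate cutoff, the mean inhibition of test wells on that plate plus 3 SD, cut at about 28% in these data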;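 further: cells challenged with S1P at its EC80 of 0.8 µM; blue over green emission ratio from cleaved BLA substrate after 4 h stimulation; 0% = S1P-stimulated wells and 100% = unstimulated DMSO-only wells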
# L major viab: inhibitors of Leishmania major promastigote growth; Leishmania major promastigotes, resazurin fluorescence viability; inhibition, % at 10 µM; 200,000 compounds, 9% hits; AID 1063; in the data active means inhibition above about 50%;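 further: promastigotes grown with compound for 44 hours at 28 °C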
# S1P4 antagonist: blocks the human S1P4 receptor. AID 1510. 220,000 compounds, 0.26% hits. S1P4-expressing cells, antagonist mode, reporter read-out. inhibition, % at 4.98 µM. O95977; in the data active means inhibition above about 29%;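 further: 0% = wells stimulated with agonist and 100% = vehicle wells without agonist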
# Target sequence (O95977 whole entry, looked up): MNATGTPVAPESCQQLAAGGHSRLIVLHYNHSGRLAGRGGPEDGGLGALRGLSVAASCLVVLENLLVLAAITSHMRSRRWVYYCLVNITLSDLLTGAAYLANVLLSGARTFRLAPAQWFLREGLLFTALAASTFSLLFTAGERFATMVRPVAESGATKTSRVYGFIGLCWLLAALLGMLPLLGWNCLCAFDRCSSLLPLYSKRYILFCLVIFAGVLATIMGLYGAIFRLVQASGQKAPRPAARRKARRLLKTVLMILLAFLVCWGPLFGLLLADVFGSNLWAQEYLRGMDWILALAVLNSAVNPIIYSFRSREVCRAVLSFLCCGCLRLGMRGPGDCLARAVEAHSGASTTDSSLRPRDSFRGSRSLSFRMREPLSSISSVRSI
# S1P4 agonist: activates the human S1P4 receptor; O95977; S1P4-expressing cell line, agonist reporter assay; activation, % at 4.98 µM; 220,000 compounds, 0.35% hits; in the data active means activation above about 11%;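 further: 0% = DMSO vehicle and 100% = reference agonist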
# Mdm2 ligase inh: inhibitors of human Mdm2 E3 ubiquitin ligase | Q00987 | cell-based MDM2 ubiquitination luciferase reporter, 2 h; 0 = plate control, 100 = twice control, blank-subtracted | 210,000 compounds, 0.11% hits | signal enhancement, % at 5 µM;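 active means signal enhancement of 30% or more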;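 further: luminescence tracks abundance of the self-degrading MDM2-luciferase fusion protein; higher signal means inhibition of MDM2 E3 ligase activity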
#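 Test system: mammalian cells stably expressing self-ubiquitinating, self-degrading MDM2 E3–luciferase fusion; Amount: 2000 cells in each well; Medium: DMEM; Schedule: 4 h settle plus 2 h compound, 37 °C; Technique: SteadyLite luciferase luminescence after 15 min room-temperature reagent incubation; Benchmarks: plate control and blank wells.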
# Starred values were filed as active, the others as inactive; nt = no result given.
SMILES,S1P3 antagonist,L major viab,S1P4 antagonist,S1P4 agonist,Mdm2 ligase inh
CC1=C(C(=O)Nc2ccccc2)C(c2ccncc2)n2nnnc2N1 (stereo unspecified),-23.4,56.8*,1.7,2.2,-14.2
CC(C)COc1cccc(C(=O)NC(=S)Nc2cccc(NC(=O)c3ccccc3Cl)c2)c1,-3.5,80.2*,-31.6,-1.2,-11.3
Cc1c(C(=O)N/N=C/c2ccncc2)no[n+]1[O-],10.5,-7.0,4.2,1.6,-7.6
OCCNc1nc(N2CCN(Cc3ccccc3)CC2)nc2ccccc12,0.5,2.5,-7.9,0.6,nt
O=C(CN1CCC(O)(c2ccc3c(c2)OCO3)CC1)NC1CCCCC1,-14.0,3.3,12.5,-0.8,-14.0
CN(C1=C(NC(=O)c2ccc(Cl)cc2)C(=O)c2ccccc2C1=O)c1ccccc1,-12.4,63.8*,-10.9,-2.4,-9.1
Cc1cc(C)nc(NC2=NCCN2C(=S)Nc2ccc(C)c(C)c2)n1,-3.1,nt,4.8,0.9,7.2
CCN1CCN(C(=O)C2c3cc(OC)c(OC)cc3C(=O)N(C)C2c2ccc(SC)cc2)CC1 (stereo unspecified),nt,76.5*,0.9,-0.7,-6.4
O=C(N/N=C/c1cccc(OCC(=O)N2CCCC2)c1)C(=O)Nc1ccccc1F,2.7,-8.8,-41.4,0.8,-6.3
O=C(CN1CCOCC1)NN=C(c1ccccc1)c1ccccc1,-6.8,-1.0,0.2,-0.1,1.8
O=P(COCCOCCOCP(=O)(c1ccccc1)c1ccccc1)(c1ccccc1)c1ccccc1,-2.6,-7.3,-8.5,1.3,3.5
CC1(C)CC(=O)CC(=Nc2ccc(C(=O)O)cc2)C1,103.2*,-8.2,-8.3,-0.1,-7.1
N#Cc1c(N)oc(-c2ccc3c(c2)OCO3)c1-c1ccc2c(c1)OCO2,nt,18.0,-0.1,1.4,-16.5
COc1ccc(NC(=O)Nc2ccccc2OC)cc1,nt,1.6,-15.1,1.1,-20.6
CCCN1CCN(CCCNC(=O)C2CCCN(c3nc4ccc(OCC)cc4s3)C2)CC1 (stereo unspecified),-7.3,64.3*,-5.7,-0.9,5.5
CS(=O)(=O)Nc1cccc(S(=O)(=O)N2CCN(C(=O)c3ccccc3)CC2)c1,3.6,nt,2.3,-0.5,nt
OCCNC(=S)NCCc1ccccc1,-20.5,-7.7,-3.7,-2.4,nt
COc1ccc(CCNC(=O)c2cccnc2SC)cc1,-13.8,-6.6,-6.5,1.2,-8.5
OC1(c2ccccc2)CCN(Cc2ccccc2)C2CCCCC21 (stereo unspecified),4.7,96.8*,1.5,-2.3,7.4
COc1ccc(/C=C/C(=O)NC2=NCCS2)cc1OC,-8.1,5.5,-4.6,0.1,-17.2
CN1CCN(C2=Cc3ccc(Cl)cc3Sc3ccc(F)cc32)CC1,nt,95.4*,-10.2,1.9,-7.3
Cc1ccc(S(=O)(=O)CC#CCOC(=O)c2ccc([N+](=O)[O-])cc2)cc1,nt,100.5*,8.2,1.3,0.9
C(=C\CSc1nnnn1-c1ccccc1)/CSc1nnnn1-c1ccccc1,nt,21.8,-5.9,0.7,-9.1
COc1ccc(C(=O)CSc2nnc(C3CCCCC3)n2N)c(OC)c1,8.6,53.0*,-0.6,-1.3,-8.7
O=C(CCl)Nc1ccc(Oc2cnc3ccccc3n2)cc1,nt,66.1*,-9.7,1.5,-6.2
SMILES,S1P3 antagonist,L major viab,S1P4 antagonist,S1P4 agonist,Mdm2 ligase inh
O=C(N/N=C/c1ccc([N+](=O)[O-])cc1)c1ccc(COc2ccccc2-c2ccccc2)cc1,7.3,89.8*,-10.9,-0.2,-3.0
O=C(Nc1cccc(F)c1)NC1(C(=O)N2CCOCC2)CCCCC1,-14.1,-5.3,18.1,-0.2,-7.1
COc1ccccc1-n1c(SCC(=O)NC2CCS(=O)(=O)C2)nc2cc([N+](=O)[O-])ccc21 (stereo unspecified),1.8,0.3,-18.7,3.1,-6.7
CCN(c1ccccc1)S(=O)(=O)c1ccc(C(C(=O)OC)C(=O)OC)c([N+](=O)[O-])c1,12.2,99.0*,-19.0,2.3,1.0
CCCn1nc(C(=O)OCC(=O)NC(C)c2ccccc2)c2ccccc2c1=O (stereo unspecified),-4.3,-3.5,-7.2,3.6,1.8
CN(C)CCCN1C(=O)C(O)=C(C(=O)c2cccs2)C1c1ccccn1 (stereo unspecified),28.0,nt,nt,nt,nt
Cc1c(/C=N/NC(=O)c2ccccc2O)c2ccccn2c1C(=O)c1ccc(F)cc1,7.9,59.0*,-10.6,-0.9,nt
Cc1ccccc1N(CC(=O)N/N=C/c1ccc(Cl)cc1)C(=O)c1ccccc1,nt,67.5*,-19.8,-3.5,-7.5
COC(C[C@H]1O[C@H]1C(=O)COCc1ccccc1)OC,nt,nt,nt,nt,9.8
CC(C)N1CCN(Cc2ccc3c(c2)Cc2ccccc2-3)CC1CCO (stereo unspecified),10.0,85.4*,2.5,0.0,-12.8
COc1cccc(C(=O)/C=C/c2ccc(N3CCCCC3)c([N+](=O)[O-])c2)c1,-4.3,31.4,-16.5,2.1,2.2
S=C(NCCc1ccccc1)NCc1cccs1,1.6,78.6*,-11.3,-0.4,3.8
CCOC(=O)C1(CCOc2ccccc2)CCN(Cc2cnc(C)s2)CC1,13.4,78.9*,3.1,-1.9,3.6
O=c1c2ccccc2nc(SCCN2CCCCC2)n1CCc1ccccc1,-3.7,85.5*,-2.6,-0.4,-15.0
N#Cc1c(/N=C/c2ccc(Br)s2)sc2c1CCC2,nt,-5.3,-3.3,-3.4,-15.7
N#CCOc1nc(N2CCCC2)nc(N2CCCC2)n1,nt,96.8*,-19.6,2.0,-8.6
O=C(NC(=S)Nc1nc2c(s1)CCCC2)c1ccc(C(=O)c2ccccc2)cc1,10.4,75.8*,-21.0,-0.8,-2.6
CNC(=O)COc1ccc(C=O)cc1OC,-12.2,59.8*,-12.2,-1.0,14.2
CCOc1ccc(S(=O)(=O)Nc2nc3ccccc3nc2N2CCN(C)CC2)cc1,6.4,100.3*,6.5,-4.7,2.5
O=C(O)c1ccc(NC(CSCc2ccccc2F)C(=O)O)c([N+](=O)[O-])c1 (stereo unspecified),-1.5,-5.7,2.1,2.1,-4.9
O=C1c2ccccc2C(=O)N1CCCCN(C(=O)c1cccc([N+](=O)[O-])c1)c1ccc(Cl)cc1,nt,53.6*,3.1,1.5,-8.5
CC(C)CC(=O)N1CCN(c2ccc([N+](=O)[O-])cc2Cl)CC1,11.5,-1.7,4.9,0.1,-11.2
Cc1c(C)n(CC(O)CN2CCCCCC2)c2ccccc12 (stereo unspecified),29.5,99.0*,9.9,0.4,-19.1
O=C(COc1ccc(-c2ccccc2)cc1)N/N=C/c1ccccc1Br,nt,-3.0,7.4,0.0,-5.1
COc1ccccc1OCCN1CSC(=S)N(C)C1,8.6,100.3*,2.5,2.4,-9.4
CC(=O)Nc1ccc(S(=O)(=O)n2cnc3ccccc32)cc1,nt,-4.2,-8.1,2.1,-0.6
